Only some compounds are listed: those with a hit (about 0.99% of all), similar ones and a draw of the others.
MT1-MMP act inh = blockers of MT1-MMP proenzyme processing, primary screen, HT1080 RFP-PRO-GFP cells, GFP/RFP fluorescence; 0.061% of 360,000 active; GFP/RFP ratio change, % at 20 µM; GFP/RFP ratio fluorescence, overnight; percent of plate control window, DMSO zero; Matrix metalloproteinase-14 (Homo sapiens), P50281;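 active = GFP/RFP ratio change of at least 30% with cell ATP level not reduced by more than half and red fluorescence within 50% of control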
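Test system: HT1080 RFP-PRO-GFP cells; Benchmarks: DMSO and RFP-L50D-GFP cell wells; Timing: cells overnight before dosing, compound overnight, 37 °C, 5% CO2; Compound: one 20 µM compound dose with 1% DMSO; Read-out: GFP/RFP fluorescence ratio.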
TLR4-MyD88 BLA = inhibitors of TLR4-MyD88 association in cells, primary screen, cell-based, HeLa CL3-4, BLA complementation, FRET ratio; Toll-like receptor 4 (Homo sapiens) + Myeloid differentiation primary response protein …; HeLa CL3-4 TLR4/MyD88 BLA complementation; inhibition, % at 8.4 µM; 0.18% of 200,000 active; AID 861, 2007; in the data active = inhibition above about 25%;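 note: 0% = vehicle and 100% = reference inhibitor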
Target sequence (O00206 whole entry, looked up): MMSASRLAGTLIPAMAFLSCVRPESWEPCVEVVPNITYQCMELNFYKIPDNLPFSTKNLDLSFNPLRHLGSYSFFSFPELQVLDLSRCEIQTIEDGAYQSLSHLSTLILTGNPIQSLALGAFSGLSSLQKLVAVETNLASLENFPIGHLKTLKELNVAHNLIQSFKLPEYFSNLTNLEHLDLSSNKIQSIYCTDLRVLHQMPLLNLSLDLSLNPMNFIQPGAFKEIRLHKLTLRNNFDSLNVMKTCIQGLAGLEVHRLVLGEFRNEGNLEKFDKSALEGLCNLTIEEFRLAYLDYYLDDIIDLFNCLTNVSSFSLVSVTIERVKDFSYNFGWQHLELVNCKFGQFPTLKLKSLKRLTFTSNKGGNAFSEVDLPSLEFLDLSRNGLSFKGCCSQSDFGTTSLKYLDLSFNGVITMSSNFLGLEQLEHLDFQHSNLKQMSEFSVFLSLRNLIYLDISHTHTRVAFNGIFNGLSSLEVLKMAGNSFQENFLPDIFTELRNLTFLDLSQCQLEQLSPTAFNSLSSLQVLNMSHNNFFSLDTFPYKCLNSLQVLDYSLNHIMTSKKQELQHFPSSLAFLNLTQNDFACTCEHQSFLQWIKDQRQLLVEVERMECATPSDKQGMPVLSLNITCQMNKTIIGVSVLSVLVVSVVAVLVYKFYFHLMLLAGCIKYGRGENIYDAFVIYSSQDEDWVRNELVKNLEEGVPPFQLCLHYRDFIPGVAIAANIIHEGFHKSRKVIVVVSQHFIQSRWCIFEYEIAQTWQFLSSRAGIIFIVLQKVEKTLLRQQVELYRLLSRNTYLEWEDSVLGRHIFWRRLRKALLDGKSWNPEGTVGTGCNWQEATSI
Target sequence (Q99836 whole entry, looked up): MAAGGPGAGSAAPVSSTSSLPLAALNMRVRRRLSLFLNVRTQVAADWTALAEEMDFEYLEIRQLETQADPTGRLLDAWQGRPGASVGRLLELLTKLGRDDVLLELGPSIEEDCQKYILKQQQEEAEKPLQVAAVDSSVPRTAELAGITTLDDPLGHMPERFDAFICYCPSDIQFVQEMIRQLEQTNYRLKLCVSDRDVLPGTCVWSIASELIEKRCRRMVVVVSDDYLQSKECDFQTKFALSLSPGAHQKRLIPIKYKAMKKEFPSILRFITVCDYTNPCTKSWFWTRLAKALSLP
NOD2 RIPK2 PPI = NOD2-RIPK2 binding disruptors in cells, primary screen, fluorescence, CHO cells, BLA complementation; Receptor-interacting serine/threonine-protein kinase 2 (Homo sapiens), O43353; CCF4 ratio; inhibition, % at 4.98 µM; 0.38% of 360,000 active; AID 624267, 2012; in the data active = inhibition above about 21%;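 note: 0% = vehicle only and 100% = reference blocker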
TLR9-MyD88 block = inhibitors of TLR9-MyD88 association in cells, primary screen, cell-based, CHO, BLA complementation, fluorescence. CCF4 FRET ratio. AID 504734, 2011. inhibition, % at 4.98 µM. 0.21% of 340,000 active;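 active = inhibition above the mean over all tested compounds plus 3 SD, cut at about 21% in these data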;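 note: 0% = DMSO only wells and 100% = clavulanate BLA inhibitor control wells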
SKN-1 block = suppressors of acrylamide-induced Pgst-4::GFP reporter in worms, primary screen, SKN-1 inhibitor project, whole organism, uHTS, GFP/RFP fluorescence ratio, strain VP596; C. elegans VP596 Pgst-4::GFP/RFP ratio, 24 h; inhibition, % at 21.8 µM; 0.49% of 360,000 active; AID 624304, 2012;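 active = interference check ratio from 0.5 to 1.5 plus GFP to RFP signal ratio inhibition reaching or exceeding a fixed threshold, cut at about 30% in these data, passing the limit was not always enough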
Active calls of the source: *; . = no result given.

SMILES | MT1-MMP act inh | TLR4-MyD88 BLA | NOD2 RIPK2 PPI | TLR9-MyD88 block | SKN-1 block
CCc1ccc2c(c1)NC(=O)C2(C)Cc1ccccc1 (stereo not drawn) | -5 | . | -7 | . | -2
O=Nc1c(O)n(Cc2ccccc2)c2ccccc12 | -4 | . | 2 | 9 | 6
O=C(c1ccc(Br)cc1)c1cc([N+](=O)[O-])ccc1N1CCOCC1 | 1 | 8 | 8 | 2 | 65*
COc1ccc(C(=O)NC2CCSc3ccccc32)cc1F (stereo not drawn) | 2 | . | 4 | -7 | 15
O=C1C2C3C=CC(CO)(O3)C2C(=O)N1c1ccccc1-c1ccccc1 (stereo not drawn) | -2 | 2 | 81* | 5 | -2
O=C1c2ccccc2C(=O)N1CCc1nc(-c2ccc(Cl)cc2)no1 | 1 | 1 | -3 | -4 | 48*
COc1cc(N=c2ssnc2Cl)cc(OC)c1 | -10 | -26 | -17 | 0 | 15
Cn1/c(=N/N=C/c2ccccn2)sc2ccccc21 | 3 | -7 | -10 | . | 42*
O=C(N/N=C/c1cc2c(cc1Cl)OCO2)c1cc(-c2ccccc2)n[nH]1 | 3 | . | -2 | -8 | 10
COc1cc2c(cc1OC)C(Cc1ccccc1[N+](=O)[O-])=NCC2 | -1 | . | -7 | -18 | -8
C=CC[C@@H](CC(=O)N[C@@H](CO)Cc1ccccc1)C(=O)N[C@@H](COC(=O)[C@@H](CC=C)Cc1ccc(F)cc1)Cc1ccccc1 | -11 | . | -1 | -2 | 2
O=C(COc1ccccc1)NCC(=O)N1CCCCCC1 | 1 | . | -4 | 0 | -6
Nc1cccc2cc(S(=O)(=O)O)ccc12 | 4 | . | 1 | 3 | 51*
Cc1cc(C)c2c(N)c(S(=O)(=O)Cc3ccccc3)sc2n1 | 1 | -6 | 3 | -7 | -5
CC(=O)NCCCc1nc2ccccc2n1Cc1c(F)cccc1Cl | -12 | . | -3 | -5 | 4
Cc1ccc(C(=O)c2ccccc2C(=O)OCC(=O)Nc2cccc([N+](=O)[O-])c2)cc1 | -1 | -3 | 5 | 0 | 18
O=C(O)c1cccc2c1-c1ccc(Cl)cc1C2=O | 2 | . | 7 | 1 | -2
COc1ccc(CNC(=O)c2c(N)n(CCCN3CCOCC3)c3nc4ccccc4nc23)cc1 | -1 | -22 | -10 | -19 | 36*
O=C(NCCC(F)(F)F)C1Cc2c(-c3ccccc3Oc3ccccc3)ccnc2O1 (stereo not drawn) | -3 | . | -3 | . | 2
COc1ccc(CNC(C)C2COc3ccccc3O2)c(OC)c1 (stereo not drawn) | -4 | -9 | -2 | -6 | 37*
CN(C)c1ccc(/C=C2\SC(=S)N(Nc3ncc(C(F)(F)F)cc3Cl)C2=O)cc1 | -69 | 17 | 1 | 0 | 62
COc1ccc(C(C(=O)NC2CCCCC2)N(Cc2cccs2)C(=O)Cc2c[nH]c3ccccc23)cc1 (stereo not drawn) | -8 | 4 | -8 | -13 | 39*
CCCCCn1cnc2sc(-c3ccccc3)cc2c1=O | -4 | 11 | -13 | -8 | 40*
O=C(Nc1nccs1)c1ccc(-c2ccccc2[N+](=O)[O-])o1 | 1 | . | -1 | -8 | 36*
CCOC(=O)C(C)On1c(-c2ccccc2)nc2ccc([N+](=O)[O-])cc21 (stereo not drawn) | 2 | -10 | 9 | 0 | -1
SMILES | MT1-MMP act inh | TLR4-MyD88 BLA | NOD2 RIPK2 PPI | TLR9-MyD88 block | SKN-1 block
O=C(CCc1ccccc1)Nc1cc(S(=O)(=O)N2CCOCC2)ccc1N1CCCC1 | -1 | . | 4 | 3 | 2
CCc1nnc(NC(=O)c2nc(S(=O)(=O)Cc3ccccc3)ncc2Cl)s1 | 3 | . | 18 | 3 | 3
COC(=O)c1c(NC(=O)CN2CCN(c3ncccn3)CC2)sc(C(N)=O)c1C | -1 | . | -3 | 3 | -8
COc1ccc(CCNC(=O)C/C(C)=N/NC(=O)c2ccc(Cl)cc2Cl)cc1OC | -1 | . | 6 | -6 | -1
COc1ccc2c3c(cccc13)C(=O)N(O)C2=O | -18 | 1 | -1 | -2 | 4
O=C(/C=C/c1ccco1)N1CCc2ccccc21 | -6 | -10 | -7 | -9 | 58*

Source: PubChem BioAssay
